Assay outcomes deposited in PubChem BioAssay by several laboratories.
A selection: hits, their analogues and other compounds. The true share with any hit is near 1.6%.
PKA-R2B activ: PKA-R2B complex activation; activation, % at 11.4 µM; PKA-R2B holoenzyme dissociation, Cy5-IP20 fluorescence polarization; R2B truncated from residue 108, S112A mutant; 0% DMSO only, 100% 113 µM cGMP; AID 504700; P22694+P31323; hit rate 0.079% among 340,000;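 active means activation above a cutoff set at the mean over all compounds plus 3 SD, cut at about 18% in these data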;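 further: higher means more holoenzyme dissociation and a rise in polarization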
HNF4A DNA FP: change in binding of human HNF4 alpha to DNA. hit rate 0.3% among 360,000. HNF4a-FITC DNA binding, fluorescence polarization, 1 h. P41235. activity change, % at 10 µM; in the data active means activity change above about 30%, passing the limit was not always enough
Rpn11 block: blocks the human proteasome subunit Rpn11. O00487. human 26S proteasome, Ub4-pepOG fluorescence polarization; 20S core pre-blocked with epoxomicin. calls only at 20 µM. hit rate 0.59% among 360,000. AID 588493;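 active means inhibition at 20 µM, scaled to each plate's controls, above about 33%, limit read from the data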
CSN deneddyl inh: blocks human CSN-mediated cullin deneddylation; Q92905; Purified CSN, SCF-Nedd8-OG deneddylation, fluorescence polarization; inhibition, % at 12.5 µM; hit rate 0.38% among 360,000; AID 651999;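 active means pattern-corrected inhibition above about 35%, with an unprinted fluorescence ratio check between 0.5 and 1.5, limit read from the data, passing the limit was not always enough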
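Test system: purified human Csn5 enzyme expressed in HEK293T cells. Amount: 0.24 nM enzyme. Reagent: SCFSkp2-Nedd8OG substrate at 10 nM final. Schedule: 90 min incubation of compound, enzyme and substrate at room temperature. Detection: fluorescence polarization. Read-out: % inhibition of substrate cleavage by Csn5.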
PKA-R1A activ: activates the PKA-R1A holoenzyme complex. PKA-R1A dissociation, Cy5-IP20 fluorescence polarization; scaled: DMSO 0%, 113 µM cGMP 100%. activation, % at 11.4 µM. hit rate 0.083% among 340,000. AID 504707;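 active means percent activation above the mean of all tested compounds plus 3 SD, cut at about 19% in these data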;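 further: higher means more PKAc released from R1A so a rise in polarization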
TPT1 inh: C. albicans TPT1 enzyme inhibition; AID 1962; hit rate 0.81% among 300,000; recombinant caTPT1, FP RNA substrate dephosphorylation; inhibition, % at 5 µM;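 active means inhibition above the mean of all tested compounds plus 3 SD, set per screening campaign, cut at about 24% in these data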
caTPT1 confirm: confirmation of Candida albicans TPT1 inhibitors; shares compounds with TPT1 inh; recombinant caTPT1, fluorescence polarization, RNase T1 coupled; inhibition, % at 5 µM; hit rate 74% among 2,400;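 active means inhibition above the primary screen limit, the mean inhibition of all tested compounds plus 3 SD, cut at about 25% in these data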
RNase T1 counter: counter-screen for TPT1 inhibitors: inhibitors of Aspergillus oryzae RNase T1. AID 2153. RNase T1 cleavage, fluorescence polarization, 1536-well. shares compounds with TPT1 inh. inhibition, % at 5 µM. hit rate 83% among 2,400;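 active means inhibition above the solvent-only control well mean plus 3 SD, limit set per screening run, cut at about 23% in these data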;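 further: inhibitors block cleavage so intact labeled substrate keeps polarization high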
Rpn11 inh conf: confirmation of human proteasome Rpn11 inhibitors; inhibition, % at 20 µM; shares compounds with Rpn11 block; purified human 26S proteasome, Ub4-pepOG fluorescence polarization; proteasome pretreated with epoxomicin; hit rate 29% among 1,900
MMP-2 counter-1: counter-screen for RPN11 inhibitors: inhibition of human MMP-2 | shares compounds with Rpn11 block | recombinant MMP-2, FRET peptide cleavage fluorescence | inhibition, % at 20 µM | hit rate 4% among 1,900;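 further: human MMP-2 activated beforehand with APMA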
Target sequence (P08253 whole entry, looked up): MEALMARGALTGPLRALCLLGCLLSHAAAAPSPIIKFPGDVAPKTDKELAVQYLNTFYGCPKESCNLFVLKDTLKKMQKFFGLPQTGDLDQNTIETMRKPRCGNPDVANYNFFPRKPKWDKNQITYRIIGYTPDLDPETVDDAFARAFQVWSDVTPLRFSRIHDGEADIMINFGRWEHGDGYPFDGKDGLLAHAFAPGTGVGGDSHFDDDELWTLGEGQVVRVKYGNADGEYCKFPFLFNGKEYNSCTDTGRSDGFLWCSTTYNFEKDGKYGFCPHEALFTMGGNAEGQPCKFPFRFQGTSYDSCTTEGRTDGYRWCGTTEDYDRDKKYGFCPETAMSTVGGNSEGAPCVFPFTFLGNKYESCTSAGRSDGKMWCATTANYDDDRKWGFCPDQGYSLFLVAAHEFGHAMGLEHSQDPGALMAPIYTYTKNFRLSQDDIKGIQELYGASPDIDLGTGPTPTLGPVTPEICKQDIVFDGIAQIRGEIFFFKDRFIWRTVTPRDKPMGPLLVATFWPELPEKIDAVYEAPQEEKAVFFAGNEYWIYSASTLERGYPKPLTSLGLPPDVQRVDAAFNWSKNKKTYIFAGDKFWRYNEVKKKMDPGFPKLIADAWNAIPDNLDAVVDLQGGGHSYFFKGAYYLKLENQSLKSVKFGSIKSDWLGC
Thrombin FP: thrombin (bovine) inhibition counter-screen. shares compounds with Rpn11 block. bovine thrombin cleavage of Ub4-pepOG, fluorescence polarization. inhibition, % at 20 µM. hit rate 13% among 1,900. AID 602333;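 active means mean inhibition at least 40% at 20 µM, or signal 3 deviations below plate average, so some actives read negative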
CSN deneddyl val: validation of inhibitors of human CSN-mediated cullin deneddylation; shares compounds with CSN deneddyl inh; Csn5 deneddylation of SCF-Nedd8OG, fluorescence polarization, 90 min; inhibition, % at 16.6 µM; hit rate 62% among 540; in the data active means inhibition above about 50%
MMP-2 counter-2: MMP-2 (human) inhibition, counter-screen for CSN hits; shares compounds with CSN deneddyl inh; recombinant MMP-2, FRET substrate fluorescence, 60 min; inhibition, % at 16.6 µM; hit rate 33% among 540; AID 720655;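 active means corrected plate-normalized z-score of 5 or more, or -5 or less, or inhibition of 15% or more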
Thrombin counter: thrombin (bovine) inhibition, counter-screen for CSN hits. shares compounds with CSN deneddyl inh. bovine thrombin cleavage of Ub4-pepOG, fluorescence polarization. inhibition, % at 16.6 µM. hit rate 49% among 540. AID 720656;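 active means inhibition at or above a set limit, with a fluorescence interference ratio between 0.5 and a set maximum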
Large screens that a line does not name were inactive (follow-up assays come after a bar, where shown). Unless noted, no stated cut-off is given here; in the data, active means inhibition above about 40%; inactive means the rest.

O=C1CC(=O)N(Cc2ccco2)C(=O)N1	Rpn11 block active, CSN deneddyl inh 66, TPT1 inh 92 | caTPT1 confirm 47 | RNase T1 counter 59 | Rpn11 inh conf 125 | MMP-2 counter-1 inactive | Thrombin FP 64 | CSN deneddyl val inactive | MMP-2 counter-2 25 | Thrombin counter 44
O=[N+]([O-])c1ccc(N/N=C/c2ccc[nH]2)cc1	Rpn11 block active, TPT1 inh 64 | caTPT1 confirm 65 | RNase T1 counter 76 | Rpn11 inh conf 51 | MMP-2 counter-1 inactive | Thrombin FP inactive
CCCn1c(N)c(N(CCOC)C(=O)c2ccccc2)c(=O)[nH]c1=O	none
NC(=O)c1nc2c([nH]c1=O)CCCC2	none (no result: TPT1 inh)
CNC(=O)c1sc(N2N=C3/C(=C/c4ccccc4)CCCC3C2c2ccccc2)nc1C (stereo unspecified)	Rpn11 block active, TPT1 inh 28 | caTPT1 confirm 44 | RNase T1 counter 53 | Rpn11 inh conf inactive | MMP-2 counter-1 inactive | Thrombin FP inactive
N#Cc1c(SCC(=O)Nc2nncs2)sc2c(O)cc(=O)[nH]c12	Rpn11 block active, TPT1 inh 76 | caTPT1 confirm inactive | RNase T1 counter inactive | Rpn11 inh conf inactive | MMP-2 counter-1 52 | Thrombin FP inactive
Nc1cccc2nsnc12	none
CCN1CCN(Cc2nnc(-c3ccccc3)o2)CC1	none
CCc1nnc(NC(=O)c2sc3nc4cc(C)ccc4cc3c2N)s1	Rpn11 block active, TPT1 inh 27 | caTPT1 confirm 28 | RNase T1 counter 41 | Rpn11 inh conf inactive | MMP-2 counter-1 inactive | Thrombin FP inactive
Cn1c(-c2ccc(C=O)s2)nc2c3ccccc3c3ccccc3c21	CSN deneddyl inh 47, TPT1 inh 34 | caTPT1 confirm 52 | RNase T1 counter 63 | MMP-2 counter-2 inactive | Thrombin counter inactive
C=CC[C@@H](Cc1ccc(F)cc1)C(=O)OC[C@@H]1CCCN1C(=O)[C@H](CC=C)CC(=O)NCCO	none (no result: TPT1 inh)
Cc1cccn2c(=O)c(/C=C3\SC(=S)NC3=O)c(NCCCN3CCOCC3)nc12	HNF4A DNA FP 109, CSN deneddyl inh 85, TPT1 inh 121 (not shown: Rpn11 block) | caTPT1 confirm 122 | RNase T1 counter 120 | CSN deneddyl val 81 | MMP-2 counter-2 inactive | Thrombin counter 47
Cc1cc(O)c(C(C)C)cc1N=Nc1ccccc1C(=O)O	Rpn11 block active, TPT1 inh 26 | caTPT1 confirm 31 | RNase T1 counter 48 | Rpn11 inh conf inactive | MMP-2 counter-1 inactive | Thrombin FP inactive
Cc1cc[n+](-c2nc3ccccc3nc2C(=C=[N-])C#N)cc1	none
COc1ccc(/C=C2\SC(=S)N(CC3CCCO3)C2=O)cc1 (stereo unspecified)	none
COc1cc(SC#N)ccc1N=Cc1c(C)[nH]n(-c2ccc(C)c(C)c2)c1=O	Rpn11 block active, TPT1 inh 30 | caTPT1 confirm 62 | RNase T1 counter 67 | Rpn11 inh conf inactive | MMP-2 counter-1 inactive | Thrombin FP inactive
CCOC(=O)C1=C(C)N=c2s/c(=C\c3ccc(C(=O)O)cc3)c(=O)n2C1c1ccc(F)cc1 (stereo unspecified)	none (no result: TPT1 inh)
CCC(C)(C)n1nnnc1C(c1ccc(C)cc1)N1CCN(C(=O)c2ccco2)CC1 (stereo unspecified)	none
Cc1ccc(OC(C)C(=O)N=Nc2c(O)[nH]c3ccc([N+](=O)[O-])cc23)cc1 (stereo unspecified)	none
O=C(COC(=O)/C=C/c1ccc(C(F)(F)F)cc1)NCC1CCCO1 (stereo unspecified)	none
Cc1ccc(-c2nc(N3CCN(C)CC3)c3ccccc3n2)cc1	none
COc1ccc(/C=C2\C(=O)NC(=S)N2C(=O)c2ccc(C)cc2)cc1	Rpn11 block active, CSN deneddyl inh 48, TPT1 inh 49 | caTPT1 confirm 66 | RNase T1 counter 78 | Rpn11 inh conf 107 | MMP-2 counter-1 inactive | Thrombin FP 56 | CSN deneddyl val inactive | MMP-2 counter-2 inactive | Thrombin counter 37
Cc1cc(C(=O)O)ccc1-n1c(C)cc(C=C2C(=O)c3ccccc3C2=O)c1C	Rpn11 block active, TPT1 inh 59 | caTPT1 confirm 51 | RNase T1 counter 63 | Rpn11 inh conf inactive | MMP-2 counter-1 inactive | Thrombin FP inactive
Oc1ccc(/C=N/Nc2ccnc3cc(Cl)ccc23)c(O)c1O	Rpn11 block active, TPT1 inh 33 | caTPT1 confirm inactive | RNase T1 counter inactive | Rpn11 inh conf inactive | MMP-2 counter-1 inactive | Thrombin FP inactive
O=C1CC(=O)N(Cc2ccco2)C(=S)N1	Rpn11 block active, CSN deneddyl inh 61, TPT1 inh 111 | caTPT1 confirm inactive | RNase T1 counter 31 | Rpn11 inh conf 102 | MMP-2 counter-1 82 | Thrombin FP active
CCOCCCNc1nc2c(C)cccn2c(=O)c1/C=C1\SC(=S)N(CC(C)C)C1=O	HNF4A DNA FP 57, Rpn11 block active, CSN deneddyl inh 47, TPT1 inh 52 | caTPT1 confirm 76 | RNase T1 counter 95 | Rpn11 inh conf 91 | MMP-2 counter-1 60 | Thrombin FP 72 | CSN deneddyl val 76 | MMP-2 counter-2 inactive | Thrombin counter 20
CC(=O)c1ccc(N2CCN(S(=O)(=O)c3c(C)[nH]c(C)c3C(=O)N3CCCCC3)CC2)cc1	none
